According to ChEMBL document CHEMBL1141543, “Protective effect of nitronyl nitroxide-amino acid conjugates on liver ischemia-reperfusion induced injury in rats” (Bioorg Med Chem Lett, 2008):
Calls of active or inactive are those of the source. The calls are words filed in the database; no cut-off is given here.

Legend:
PC-12 [1] = assay: Suppression of free radical-induced decrease in viability of rat PC12 cells; type: functional, cell-based
Summary of the method: (§1)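 PC12 rat pheochromocytoma cells exposed to NO, H2O2 or ·OH. Test compound given either as pre-incubation before radical exposure or as incubation after exposure. Cell survival read by MTT reduction, used as the index of radical scavenging.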

PC-12 [2] = assay: Nitric oxide radical scavenging activity in rat PC12 cells; type: functional, cell-based; summary of the method: as §1
Aorta [3] = assay: Nitric oxide radical scavenging activity in rat thoracic aorta assessed as inhibition of acteylcholine-induced vasorelaxation at 100 umol; type: functional, tissue-based
PC-12 [4] = assay: Hydrogen peroxide radical scavenging activity in rat PC12 cells; type: functional, cell-based; summary of the method: as §1
PC-12 [5] = assay: Hydroxyl radical scavenging activity in rat PC12 cells; type: functional, cell-based; summary of the method: as §1
Aorta [6] = assay: Nitric oxide radical scavenging activity in rat thoracic aorta assessed as inhibition of acteylcholine-induced vasorelaxation at 1 umol; type: functional, tissue-based
Aorta [7] = assay: Nitric oxide radical scavenging activity in rat thoracic aorta assessed as inhibition of acteylcholine-induced vasorelaxation at 10 umol; type: functional, tissue-based
Rattus norvegicus [8] = assay: Protection against hepatic ischemia-reperfusion-induced injury assessed as effect on aspartate aminotransferase level in Wistar rat liver at 30 mg/kg; type: functional
Summary of the method: (§2)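 Male Wistar rats, liver ischemia 30 min then reperfusion 2 h under sodium pentobarbital anesthesia (80 mg/kg). Drug 30 mg/kg given 10 min before reperfusion and again 1 h into reperfusion; sham and I/R controls received saline. n = 8 per group (sham n = 4). Serum ALT and AST measured as liver function; blood frozen at -70 °C until analysis.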

Rattus norvegicus [9] = assay: Protection against hepatic ischemia-reperfusion-induced injury assessed as effect on malondialdehyde level in Wistar rat liver at 30 mg/kg; type: functional
Summary of the method: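 Male Wistar rats given liver ischemia 30 min and reperfusion 2 h under pentobarbital anesthesia. Drug 30 mg/kg dosed 10 min before reperfusion and 1 h after it began; controls got saline. Liver frozen at -70 °C. MDA in liver mitochondria measured spectrophotometrically as thiobarbituric acid reactive substances (Buege and Aust method).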

Rattus norvegicus [10] = assay: Protection against hepatic ischemia-reperfusion-induced injury assessed as effect on alanine aminotransferase level in Wistar rat liver at 30 mg/kg; type: functional; summary of the method: as §2

Compound: CC1(C)N([O])C(c2ccc(OCC(=O)N[C@@H](CCCCN)C(=O)O)cc2)=[N+]([O-])C1(C)C
- Activity (PC-12 [1]): Active
- EC50 (PC-12 [2]): 85.5 µM
- inhibition (Aorta [3]): 85%
- EC50 (PC-12 [4]): 26.8 µM
- EC50 (PC-12 [5]): 92.7 µM
- inhibition (Aorta [6]): 24.8%
- inhibition (Aorta [7]): 60.7%

Compound: N=C(N)NCCC[C@H](N)C(=O)O [ARGININE]
- Activity (Rattus norvegicus [8]): 789 U/L
- Activity (Rattus norvegicus [9]): 3.82 nmol/mg
- Activity (Rattus norvegicus [10]): 493 U/L

Compound: CC1(C)N([O])C(c2ccc(OCC(=O)N[C@@H](CCCNC(=N)N)C(=O)O)cc2)=[N+]([O-])C1(C)C
- Activity (PC-12 [1]): Active
- EC50 (PC-12 [2]): 92.8 µM
- inhibition (Aorta [3]): 98.9%
- Activity (Rattus norvegicus [8]): 510 U/L
- EC50 (PC-12 [4]): 49 µM
- EC50 (PC-12 [5]): 98.9 µM
- inhibition (Aorta [6]): 28.7%
- Activity (Rattus norvegicus [9]): 2.76 nmol/mg
- Activity (Rattus norvegicus [10]): 173 U/L
- inhibition (Aorta [7]): 74%
